In ChEMBL document CHEMBL1287795, “Synthesis and biological evaluation of 1H-benzimidazol-5-ols as potent HBV inhibitors” (Bioorg Med Chem Lett, 2010):

Experiments:
[1] = tested on: Hepatitis B virus; assay: Antiviral activity against Hepatitis B virus infected in HepG2.2.15 assessed as inhibition of HBV replication at <245.1 +/- 4.8 uM by quantitative Southern blot hybridization analysis; format: functional, organism-based; conditions: hepg2 2.2.15
[2] = Cytotoxicity against human HepG2(2.2.15) after 9 days by neutral dye uptake method; format: cell-based; conditions: HepG2(2.2.15) cells
Outline: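 Confluent 2.2.15 cells were exposed to compound in culture medium for 9 consecutive days, with untreated controls on every plate. Viability was read as neutral red uptake by absorbance at 510 nm relative to untreated cells, giving CC50. Mean and SD of three separate experiments.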

[3] = tested on: Hepatitis B virus; assay: Antiviral activity against Hepatitis B virus infected in HepG2.2.15 assessed as inhibition of HBsAg production at <245.1 +/- 4.8 uM by EIA; format: functional, organism-based; conditions: hepg2 2.2.15
[4] = tested on: Hepatitis B virus; assay: Antiviral activity against Hepatitis B virus infected in HepG2.2.15 assessed as inhibition of HBV replication at <227.0 +/- 4.1 uM by quantitative Southern blot hybridization analysis; format: functional, organism-based; conditions: hepg2 2.2.15
[5] = tested on: Hepatitis B virus; assay: Antiviral activity against Hepatitis B virus infected in HepG2.2.15 assessed as inhibition of HBsAg production at <227.0 +/- 4.1 uM by EIA; format: functional, organism-based; conditions: hepg2 2.2.15
[6] = tested on: Hepatitis B virus; assay: Antiviral activity against Hepatitis B virus infected in HepG2.2.15 assessed as inhibition of HBV replication at <86.9 +/- 3.6 uM by quantitative Southern blot hybridization analysis; format: functional, organism-based; conditions: hepg2 2.2.15
[7] = tested on: Hepatitis B virus; assay: Antiviral activity against Hepatitis B virus infected in HepG2.2.15 assessed as inhibition of HBsAg production at <86.9 +/- 3.6 uM by EIA; format: functional, organism-based; conditions: hepg2 2.2.15
[8] = tested on: Hepatitis B virus; assay: Antiviral activity against Hepatitis B virus infected in HepG2.2.15 assessed as inhibition of HBsAg production by EIA; format: functional, organism-based; conditions: HepG2 2.2.15
Outline: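 HBsAg secreted into the medium by confluent 2.2.15 cultures (RPMI 1640, 2% FBS) measured by semiquantitative enzyme immunoassay eight days after the first of eight consecutive daily treatments. Medium and compound were renewed daily, with an untreated cell control. Gives the 50% inhibitory concentration; mean and SD from three separate experiments.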

[9] = Selectivity index, ratio of CC50 for human HepG2.2.15 cells to IC50 for inhibition of HBsAg production; format: functional
Outline: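 SI = CC50/IC50. CC50 is from neutral red uptake after 9 days of treatment. IC50 is from HBsAg EIA after eight daily doses, in 2.2.15 cells.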

[10] = tested on: Hepatitis B virus; assay: Antiviral activity against Hepatitis B virus infected in HepG2.2.15 assessed as inhibition of HBV replication at <209.8 +/- 4.7 uM by quantitative Southern blot hybridization analysis; format: functional, organism-based; conditions: hepg2 2.2.15
[11] = tested on: Hepatitis B virus; assay: Antiviral activity against Hepatitis B virus infected in HepG2.2.15 assessed as inhibition of HBV replication at <74.8 +/- 3.9 uM by quantitative Southern blot hybridization analysis; format: functional, organism-based; conditions: hepg2 2.2.15
[12] = tested on: Hepatitis B virus; assay: Antiviral activity against Hepatitis B virus infected in HepG2.2.15 assessed as inhibition of HBsAg production at <74.8 +/- 3.9 uM by EIA; format: functional, organism-based; conditions: hepg2 2.2.15
[13] = tested on: Hepatitis B virus; assay: Antiviral activity against Hepatitis B virus infected in HepG2.2.15 assessed as inhibition of HBV replication at <64.5 +/- 2.8 uM by quantitative Southern blot hybridization analysis; format: functional, organism-based; conditions: hepg2 2.2.15
[14] = Selectivity index, ratio of CC50 for human HepG2.2.15 cells to IC50 for inhibition of Hepatitis B virus DNA replication; format: functional
Outline: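 SI = CC50/IC50. CC50 is from neutral red uptake after 9 days of treatment. IC50 is from Southern blot of intracellular HBV DNA after eight daily doses, in 2.2.15 cells.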

[15] = tested on: Hepatitis B virus; assay: Antiviral activity against Hepatitis B virus infected in HepG2.2.15 assessed as inhibition of HBsAg production at <76.3 +/- 3.3 uM by EIA; format: functional, organism-based; conditions: hepg2 2.2.15
[16] = tested on: Hepatitis B virus; assay: Antiviral activity against Hepatitis B virus infected in HepG2.2.15 assessed as inhibition of HBV replication by quantitative Southern blot hybridization analysis; format: functional, organism-based; conditions: HepG2 2.2.15
Outline: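 Confluent 2.2.15 cells in RPMI 1640 with 2% FBS, dosed daily for eight consecutive days, with medium and compound replaced each day; untreated cell control. Intracellular HBV DNA quantified by Southern blot hybridization eight days after first treatment. IC50 is 50% inhibitory concentration; mean and SD of three separate experiments.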

[17] = tested on: Hepatitis B virus; assay: Antiviral activity against Hepatitis B virus infected in HepG2.2.15 assessed as inhibition of HBsAg production at <101.2 +/- 3.8 by EIA; format: functional, organism-based; conditions: hepg2 2.2.15
[18] = tested on: Hepatitis B virus; assay: Antiviral activity against Hepatitis B virus infected in HepG2.2.15 assessed as inhibition of HBsAg production at <80.1 +/- 3.5 uM by EIA; format: functional, organism-based; conditions: hepg2 2.2.15
[19] = tested on: Hepatitis B virus; assay: Antiviral activity against Hepatitis B virus infected in HepG2.2.15 assessed as inhibition of HBsAg production at <60.8 +/- 4.6 uM by EIA; format: functional, organism-based; conditions: hepg2 2.2.15
[20] = tested on: Hepatitis B virus; assay: Antiviral activity against Hepatitis B virus infected in HepG2.2.15 assessed as inhibition of HBsAg production at <91.2 +/- 3.5 uM by EIA; format: functional, organism-based; conditions: hepg2 2.2.15
[21] = tested on: Hepatitis B virus; assay: Antiviral activity against Hepatitis B virus infected in HepG2.2.15 assessed as inhibition of HBsAg production at <64.5 +/- 4.2 uM by EIA; format: functional, organism-based; conditions: hepg2 2.2.15
[22] = tested on: Hepatitis B virus; assay: Antiviral activity against Hepatitis B virus infected in HepG2.2.15 assessed as inhibition of HBV replication at <64.5 +/- 4.2 uM by quantitative Southern blot hybridization analysis; format: functional, organism-based; conditions: hepg2 2.2.15
[23] = tested on: Hepatitis B virus; assay: Antiviral activity against Hepatitis B virus infected in HepG2.2.15 assessed as inhibition of HBsAg production at <163.9 +/- 4.4 uM by EIA; format: functional, organism-based; conditions: hepg2 2.2.15
[24] = tested on: Hepatitis B virus; assay: Antiviral activity against Hepatitis B virus infected in HepG2.2.15 assessed as inhibition of HBsAg production at <102.7 +/- 3.3 uM by EIA; format: functional, organism-based; conditions: hepg2 2.2.15
[25] = tested on: Hepatitis B virus; assay: Antiviral activity against Hepatitis B virus infected in HepG2.2.15 assessed as inhibition of HBV replication at <102.7 +/- 3.3 uM by quantitative Southern blot hybridization analysis; format: functional, organism-based; conditions: hepg2 2.2.15
[26] = tested on: Hepatitis B virus; assay: Antiviral activity against Hepatitis B virus infected in HepG2.2.15 assessed as inhibition of HBV replication at <900.5 +/- 5.3 uM by quantitative Southern blot hybridization analysis; format: functional, organism-based; conditions: hepg2 2.2.15
[27] = tested on: Hepatitis B virus; assay: Antiviral activity against Hepatitis B virus infected in HepG2.2.15 assessed as inhibition of HBV replication at <556.9 +/- 1.8 uM by quantitative Southern blot hybridization analysis; format: functional, organism-based; conditions: hepg2 2.2.15
[28] = tested on: Hepatitis B virus; assay: Antiviral activity against Hepatitis B virus infected in HepG2.2.15 assessed as inhibition of HBV replication at <757.8 +/- 4.3 uM by quantitative Southern blot hybridization analysis; format: functional, organism-based; conditions: hepg2 2.2.15
[29] = tested on: Hepatitis B virus; assay: Antiviral activity against Hepatitis B virus infected in HepG2.2.15 assessed as inhibition of HBV replication at <739.9 +/- 3.6 uM by quantitative Southern blot hybridization analysis; format: functional, organism-based; conditions: hepg2 2.2.15
[30] = tested on: Hepatitis B virus; assay: Antiviral activity against Hepatitis B virus infected in HepG2.2.15 assessed as inhibition of HBV replication at <622.8 +/- 3.4 uM by quantitative Southern blot hybridization analysis; format: functional, organism-based; conditions: hepg2 2.2.15
[31] = tested on: Hepatitis B virus; assay: Antiviral activity against Hepatitis B virus infected in HepG2.2.15 assessed as inhibition of HBV replication at <506.3 +/- 3.2 uM by quantitative Southern blot hybridization analysis; format: functional, organism-based; conditions: hepg2 2.2.15
[32] = tested on: Hepatitis B virus; assay: Antiviral activity against Hepatitis B virus infected in HepG2.2.15 assessed as inhibition of HBsAg production at <2183.1 +/- 4.1 by EIA; format: functional, organism-based; conditions: hepg2 2.2.15

Compound	CC50 at 216 h [2] [µM]	IC50 [8] [µM]	Selectivity Index [9]	Selectivity Index [14]	further results
CN(C)Cc1c(O)ccc2c1nc(CSc1ccccc1)n2C	245				IC50 [1]: Not Active; IC50 [3]: Not Active
Cn1c(CSc2ccccc2)nc2c(CN3CCCC3)c(O)ccc21	227				IC50 [4]: Not Active; IC50 [5]: Not Active
Cn1c(CSc2ccccc2)nc2c(CN3CCOCC3)c(O)ccc21	86.9				IC50 [6]: Not Active; IC50 [7]: Not Active
CN1CCN(Cc2c(O)ccc3c2nc(CSc2ccccc2)n3C)CC1	210	27	7.8		IC50 [10]: Not Active
Cn1c(CSc2ccc(F)cc2)nc2c(CN3CCCC3)c(O)ccc21	74.8				IC50 [11]: Not Active; IC50 [12]: Not Active
CN1CCN(Cc2c(O)ccc3c2nc(CSc2ccc(F)cc2)n3C)CC1	64.5	10.7	6		IC50 [13]: Not Active
Cn1c(CSc2ccccc2)nc2c(Cn3ccnc3)c(O)ccc21	76.3			8.4	IC50 [15]: Not Active; IC50 [16]: 9.1 µM
Cc1nccn1Cc1c(O)ccc2c1nc(CSc1ccccc1)n2C	101			13	IC50 [17]: Not Active; IC50 [16]: 7.8 µM
Cn1c(CSc2ccc(F)cc2)nc2c(Cn3ccnc3)c(O)ccc21	80.1			6.9	IC50 [18]: Not Active; IC50 [16]: 11.6 µM
Cc1ccc(SCc2nc3c(Cn4ccnc4)c(O)ccc3n2C)cc1	60.8			1.9	IC50 [19]: Not Active; IC50 [16]: 32.6 µM
Cc1ccc(SCc2nc3c(Cn4ccnc4C)c(O)ccc3n2C)cc1	91.2			2.5	IC50 [20]: Not Active; IC50 [16]: 36.1 µM
COc1ccc(SCc2nc3c(Cn4ccnc4)c(O)ccc3n2C)cc1	64.5				IC50 [21]: Not Active; IC50 [22]: Not Active
COc1ccc(SCc2nc3c(Cn4ccnc4C)c(O)ccc3n2C)cc1	164			3.7	IC50 [23]: Not Active; IC50 [16]: 44.5 µM
COc1cccc(SCc2nc3c(Cn4ccnc4C)c(O)ccc3n2C)c1	103				IC50 [24]: Not Active; IC50 [25]: Not Active
Cn1c(C[S+]([O-])c2ccccc2)nc2c(CN3CCOCC3)c(O)ccc21 (configuration not stated)	900	401	2.2		IC50 [26]: Not Active
Cn1c(C[S+]([O-])c2ccccc2)nc2c(Cn3ccnc3)c(O)ccc21 (configuration not stated)	557	189	2.9		IC50 [27]: Not Active
Cc1ccc([S+]([O-])Cc2nc3c(Cn4ccnc4)c(O)ccc3n2C)cc1 (configuration not stated)	758	176	4.3		IC50 [28]: Not Active
Cn1c(CS(=O)(=O)c2ccccc2)nc2c(CN3CCOCC3)c(O)ccc21	740	326	2.3		IC50 [29]: Not Active
Cn1c(CS(=O)(=O)c2ccccc2)nc2c(Cn3ccnc3)c(O)ccc21	623	70.2	8.9		IC50 [30]: Not Active
Cc1ccc(S(=O)(=O)Cc2nc3c(Cn4ccnc4)c(O)ccc3n2C)cc1	506	62.6	8.1		IC50 [31]: Not Active
Nc1ccn([C@@H]2CS[C@H](CO)O2)c(=O)n1 [LAMIVUDINE]	2180			9.1	IC50 [32]: Not Active
